The text below walks through data of ChEMBL document CHEMBL4052623, “Synthesis and antiproteasomal activity of novel O-benzyl salicylamide-based inhibitors built from leucine and phenylalanine” (Eur J Med Chem, 2017).

Assay [1] deals with T1, Proteasome component C5 (Homo sapiens) (UniProt P20618).
T1 sequence (whole entry): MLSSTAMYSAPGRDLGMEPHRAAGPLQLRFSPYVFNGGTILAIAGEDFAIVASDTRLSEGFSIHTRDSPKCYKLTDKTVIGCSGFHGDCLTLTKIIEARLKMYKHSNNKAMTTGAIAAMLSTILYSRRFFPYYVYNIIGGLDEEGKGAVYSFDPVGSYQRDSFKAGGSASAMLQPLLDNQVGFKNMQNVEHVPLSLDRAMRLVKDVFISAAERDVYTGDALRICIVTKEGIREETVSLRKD
The experiment in a line: Inhibition of caspase like activity of 26S proteasome beta 1 subunit in human U266 cells assessed as residual activity using […] as substrate at 10 uM preincubated for 1 hr followed by substrate addition and measured after 4 hrs by fluorescence assay relative to control. The class given is cell-based.

In assay [2] the target is Proteasome Macropain subunit (Homo sapiens) (UniProt P49721). The experiment in a line: Inhibition of trypsin like activity of 26S proteasome beta 2 subunit in human U266 cells assessed as residual activity using […] as substrate at 10 uM preincubated for 1 hr followed by substrate addition and measured after 4 hrs by fluorescence assay relative to control. The class given is cell-based.
Chain of Proteasome Macropain subunit (Homo sapiens) (P49721 whole entry): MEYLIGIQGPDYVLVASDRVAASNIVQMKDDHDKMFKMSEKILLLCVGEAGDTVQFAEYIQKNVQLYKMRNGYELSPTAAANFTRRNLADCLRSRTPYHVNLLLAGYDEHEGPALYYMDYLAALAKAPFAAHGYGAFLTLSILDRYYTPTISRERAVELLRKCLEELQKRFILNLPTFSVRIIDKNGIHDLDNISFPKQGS

In assay [3] the target is T2, Proteasome Macropain subunit MB1 (Homo sapiens, UniProt P28074).
T2 sequence (P28074 whole entry): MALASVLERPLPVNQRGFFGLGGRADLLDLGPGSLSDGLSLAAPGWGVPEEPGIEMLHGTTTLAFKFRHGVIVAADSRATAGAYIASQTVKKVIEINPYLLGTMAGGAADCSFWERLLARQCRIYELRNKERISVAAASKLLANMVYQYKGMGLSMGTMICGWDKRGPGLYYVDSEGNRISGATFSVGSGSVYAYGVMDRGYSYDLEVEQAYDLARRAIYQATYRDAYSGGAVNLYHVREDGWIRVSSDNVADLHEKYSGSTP
Description: Inhibition of chymotrypsin-like activity of 26S proteasome beta 5 subunit in human U266 cells using Suc-LLVY-aminoluciferin as substrate after 1 hr by Proteosome-Glo luminescence assay. It counts as cell-based. An outline of the steps: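 U266 multiple myeloma cells plated at 20,000 cells/well and exposed to varying compound concentrations for 1 h at 37 °C, in duplicate. 26S proteasome activity measured immediately as luciferase-coupled hydrolysis of the β5 substrate Suc-LLVY-aminoluciferin (Proteasome-Glo), read by luminescence. Activity normalised to untreated cells; IC50 derived from dose-response curves.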

The next assay deals with U-266. The experiment in a line: Antiproliferative activity against human U266 cells after 72 hrs by calcein AM staining based fluorescence assay. To be noted: U-266, 72 h. The class given is functional. An outline of the steps:
(§1)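 Cells treated with three-fold compound dilutions in triplicate for 72 h. Calcein AM added afterwards and live-cell fluorescence read at 485/538 nm (ex/em). GI50, the concentration lethal to 50% of tumour cells, calculated from dose-response curves.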

Another assay relates to CCRF-CEM. The experiment in a line: Antiproliferative activity against human CEM cells after 72 hrs by calcein AM staining based fluorescence assay. The class given is functional. An outline of the steps:
as §1

Assay [4] concerns the target T3, Proteasome Macropain subunit MB1 (Homo sapiens) (UniProt P28074).
T3 sequence (whole entry): T2 sequence (P28074 whole entry)
The experiment in a line: Inhibition of chymotrypsin like activity of 26S proteasome beta 5 subunit in human U266 cells assessed as residual activity using N-Suc-LLVY-AMC as substrate at 10 uM preincubated for 1 hr followed by substrate addition and measured after 4 hrs by fluorescence assay relative to control. The class given is cell-based.

The next assay has as its system K562. Description: Antiproliferative activity against human K562 cells after 72 hrs by calcein AM staining based fluorescence assay. The class given is functional. Conditions: K562, 72 h. An outline of the steps: as §1

On to `CC(C)CC(C=O)NC(=O)[C@H](CC(C)C)NC(=O)c1cc(Cl)ccc1OCc1ccccc1` (some centres not stated), for which the Activity was found to be 35.3% in assay [1], 88.1% in assay [2] and 84.3% in assay [4]. For the same compound, in assay [3], the half-inhibitory concentration (IC50) is more than 1 µM. Also, the 50% growth inhibitory concentration (GI50) was 37 µM with U-266, 16.3 µM in the assay on CCRF-CEM and 21 µM with K562.
On to `CON(C)C(=O)[C@H](Cc1ccccc1)NC(=O)[C@H](Cc1ccccc1)NC(=O)[C@H](CC(C)C)NC(=O)c1cc(Cl)ccc1OCc1ccccc1`, for which the GI50 in the assay on U-266 was 56.3 µM; with CCRF-CEM it was 35.7 µM; in the assay on K562, 34.7 µM.
In the same order, the values of `CON(C)C(=O)C(Cc1ccccc1)NC(=O)[C@H](Cc1ccccc1)NC(=O)c1cc(Cl)ccc1O` (some centres not stated) are 68.7 µM, 54.2 µM and 79.5 µM.
Take `COC(=O)[C@@H](CC(C)C)NC(=O)[C@H](Cc1ccccc1)NC(=O)[C@H](CC(C)C)NC(=O)c1cc(Cl)ccc1OCc1ccccc1`: the concentration for 50% growth inhibition (GI50) in the assay on U-266 is 88.5 µM; in the assay on CCRF-CEM it was 68.2 µM; in the assay with K562, more than 100 µM.
In the same order, the values of `COC(=O)[C@H](Cc1ccccc1)NC(=O)[C@H](Cc1ccccc1)NC(=O)[C@H](CC(C)C)NC(=O)c1cc(Cl)ccc1OCc1ccccc1` are 82.1 µM, 48 µM and 72 µM.
In the same order, the values of `CON(C)C(=O)[C@H](CC(C)C)NC(=O)[C@H](Cc1ccccc1)NC(=O)[C@H](CC(C)C)NC(=O)c1cc(Cl)ccc1OCc1ccccc1` are 48.6 µM, 19 µM and 16.4 µM.
In the same order, the values of `COC(=O)[C@@H](CC(C)C)NC(=O)[C@H](CC(C)C)NC(=O)[C@H](CC(C)C)NC(=O)c1cc(Cl)ccc1OCc1ccccc1` are 82 µM, 51 µM and more than 100 µM.
Take `COC(=O)[C@H](CC(C)C)NC(=O)[C@H](CC(C)C)NC(=O)[C@H](CC(C)C)NC(=O)c1cc(Cl)ccc1OCc1ccccc1`: the GI50 in the assay on U-266 is 84.9 µM; in the assay on CCRF-CEM, 48.4 µM; in the assay on K562, 87.5 µM.
Regarding `CC(C)C[C@@H](C=O)NC(=O)[C@H](CC(C)C)NC(=O)[C@H](CC(C)C)NC(=O)c1cc(Cl)ccc1OCc1ccccc1`, the Activity in assay [1] stood at 34.6%; in assay [2], 54.2%; in assay [4], 11.8%. In assay [3], this compound yielded an IC50 of 0.057 µM. Further, the figures for the GI50 with U-266, in the assay on CCRF-CEM and with K562 were 0.2 µM, 0.41 µM and 0.76 µM, respectively.
Consider `CC(C)C[C@H](NC(=O)c1cc(Cl)ccc1O)C(=O)N[C@@H](Cc1ccccc1)C(=O)N[C@H](CO)Cc1ccccc1`, for which the GI50 is 18.9 µM in the assay with U-266, 10.8 µM with CCRF-CEM and 27.3 µM in the assay with K562.
In the same order, the values of `CON(C)C(=O)[C@H](Cc1ccccc1)NC(=O)[C@H](Cc1ccccc1)NC(=O)c1cc(Cl)ccc1OCc1ccccc1` are 72.1 µM, 28.6 µM and 29.6 µM.
In the same order, the values of `CON(C)C(=O)[C@H](CC(C)C)NC(=O)c1cc(Cl)ccc1O` are more than 100 µM, 58.6 µM and more than 100 µM.
In the same order, the values of `CON(C)C(=O)[C@@H](CC(C)C)NC(=O)[C@H](Cc1ccccc1)NC(=O)[C@H](CC(C)C)NC(=O)c1cc(Cl)ccc1OCc1ccccc1` are 22.6 µM, 17.6 µM and 28.9 µM.
As for `CON(C)C(=O)[C@H](Cc1ccccc1)NC(=O)[C@H](Cc1ccccc1)NC(=O)[C@H](CC(C)C)NC(=O)c1cc(Cl)ccc1O`, the figures for the 50% growth inhibitory concentration (GI50) in the assay on U-266, in the assay with CCRF-CEM and in the assay on K562 were 23.1 µM, 16.3 µM and 22.2 µM, respectively.
In the same order, the values of `CON(C)C(=O)[C@H](Cc1ccccc1)NC(=O)[C@H](CC(C)C)NC(=O)c1cc(Cl)ccc1O` are 79.2 µM, 48.2 µM and 93.6 µM.
Take `CON(C)C(=O)[C@H](Cc1ccccc1)NC(=O)c1cc(Cl)ccc1OCc1ccccc1`: the GI50 with U-266 is 92.3 µM; in the assay with CCRF-CEM it was 65.2 µM; in the assay with K562 it was 50.9 µM.
As to `O=C[C@H](Cc1ccccc1)NC(=O)[C@H](Cc1ccccc1)NC(=O)c1cc(Cl)ccc1OCc1ccccc1`, the values for the Activity in assay [1], in assay [2] and in assay [4] were 71.5%, 78.4% and 97.3%, respectively. This compound had an IC50 in assay [3] of more than 1 µM. Besides, the concentration for 50% growth inhibition (GI50) in the assay on U-266 is 21.7 µM; with CCRF-CEM, 15.5 µM; in the assay on K562 it was 27.1 µM.
As to `CON(C)C(=O)[C@H](CC(C)C)NC(=O)c1cc(Cl)ccc1OCc1ccccc1`, the values for the 50% growth inhibitory concentration (GI50) with U-266, in the assay on CCRF-CEM and with K562 were 54.1 µM, 45.2 µM and 42.7 µM, respectively.
Regarding `O=C[C@H](Cc1ccccc1)NC(=O)c1cc(Cl)ccc1OCc1ccccc1`, the Activity in assay [1] amounted to 53%; in assay [2], 70.2%; in assay [4] it was 70.8%. This compound also yielded an IC50 in assay [3] of more than 1 µM. Moreover, the GI50 was 63.8 µM in the assay with U-266, 17.7 µM in the assay on CCRF-CEM and 33.3 µM in the assay with K562.
As to `CON(C)C(=O)[C@H](CC(C)C)NC(=O)[C@H](CC(C)C)NC(=O)[C@H](CC(C)C)NC(=O)c1cc(Cl)ccc1OCc1ccccc1`, the values for the GI50 with U-266, in the assay with CCRF-CEM and with K562 were 55.2 µM, 30.6 µM and 55.6 µM, respectively.
Turning to `CC(C)C[C@@H](CO)NC(=O)[C@H](Cc1ccccc1)NC(=O)[C@H](CC(C)C)NC(=O)c1cc(Cl)ccc1O`, the values for the concentration for 50% growth inhibition (GI50) in the assay on U-266, with CCRF-CEM and in the assay on K562 were 11.8 µM, 8.45 µM and 22.4 µM, respectively.
`CON(C)C(=O)[C@H](Cc1ccccc1)NC(=O)c1cc(Cl)ccc1O`: the concentration for 50% growth inhibition (GI50) in the assay on U-266 was 72.4 µM; in the assay with CCRF-CEM it was 55.5 µM; with K562, 99.1 µM.
In the same order, the values of `CON(C)C(=O)[C@H](CC(C)C)NC(=O)[C@H](Cc1ccccc1)NC(=O)c1cc(Cl)ccc1O` are 71.6 µM, 64.1 µM and 90.9 µM.
With `CON(C)C(=O)[C@H](Cc1ccccc1)NC(=O)[C@H](CC(C)C)NC(=O)c1cc(Cl)ccc1OCc1ccccc1`, the 50% growth inhibitory concentration (GI50) in the assay on U-266 was 81.9 µM; in the assay on CCRF-CEM, 19.5 µM; with K562, 22.5 µM.
In the same order, the values of `COC(=O)[C@H](CC(C)C)NC(=O)[C@H](Cc1ccccc1)NC(=O)[C@H](CC(C)C)NC(=O)c1cc(Cl)ccc1OCc1ccccc1` are 83.7 µM, 48.5 µM and 58.5 µM.
In the same order, the values of `COC(=O)[C@H](Cc1ccccc1)NC(=O)[C@H](CC(C)C)NC(=O)[C@H](CC(C)C)NC(=O)c1cc(Cl)ccc1OCc1ccccc1` are 72.2 µM, 31.4 µM and 70.3 µM.
In the same order, the values of `CON(C)C(=O)[C@H](CC(C)C)NC(=O)[C@H](Cc1ccccc1)NC(=O)[C@H](CC(C)C)NC(=O)c1cc(Cl)ccc1O` are 32.8 µM, 17.2 µM and 30.9 µM.
`CON(C)C(=O)[C@H](CC(C)C)NC(=O)[C@H](CC(C)C)NC(=O)c1cc(Cl)ccc1OCc1ccccc1`: the GI50 is 35.2 µM with U-266, 22.2 µM with CCRF-CEM and 33.2 µM with K562.
In the same order, the values of `CON(C)C(=O)[C@H](Cc1ccccc1)NC(=O)[C@H](CC(C)C)NC(=O)[C@H](CC(C)C)NC(=O)c1cc(Cl)ccc1OCc1ccccc1` are 47.2 µM, 15.1 µM and 44.2 µM.
Turning to `CON(C)C(=O)[C@H](CC(C)C)NC(=O)[C@H](CC(C)C)NC(=O)c1cc(Cl)ccc1O`, the concentration for 50% growth inhibition (GI50) with U-266 was 69 µM; in the assay on CCRF-CEM, 63 µM; with K562, 98.1 µM.
In the same order, the values of `CON(C)C(=O)[C@@H](CC(C)C)NC(=O)[C@H](CC(C)C)NC(=O)[C@H](CC(C)C)NC(=O)c1cc(Cl)ccc1OCc1ccccc1` are 23.7 µM, 11.5 µM and 34 µM.
For `CON(C)C(=O)[C@@H](CC(C)C)NC(=O)[C@H](Cc1ccccc1)NC(=O)c1cc(Cl)ccc1OCc1ccccc1`, the concentration for 50% growth inhibition (GI50) in the assay on U-266 was 67.4 µM; with CCRF-CEM, 32.2 µM; in the assay on K562, 25.8 µM.

The term IC50 denotes the concentration needed to halve the response being measured. In general, GI50 refers to the concentration giving 50% growth inhibition.
